# Compound activity as filed in PubChem BioAssay.
# MEKK2 WT-MEK5: raises or lowers MEK5 binding to wildtype human MEKK2 PB1 domain. Q9Y2U5. bead flow cytometry, Alexa488-MEK5 binding to MEKK2 WT; actives lie on both sides. binding response (% of control), % at 10 µM. actives 1.1% (n = 290,000); in the data active means binding response below about 67% or above about 130%
# ABCG2 inh: human ABCG2 inhibition, ABCB1 as counter-screen; Q9UNQ0; IgMXP3 cells, JC-1 efflux, flow cytometry; inhibition, % at 6.6 µM; actives 0.1% (n = 190,000);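 active means inhibition above 80%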;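 further: 0% = DMSO and 100% = nicardipine control wells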
#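 test system = two drug-resistant human cell lines, ABCG2 and ABCB1 | amount = 3 million cells/mL final, two lines in 1:1 ratio | reagent = JC-1 transporter substrate | doses = one concentration, 6.6 µM final | incubation = 10 min at 25 °C | signal = flow cytometric JC-1 green MFI at 530 nm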
# MEKK3 PB1 HTS: MEKK3-MEK5 PB1 interaction, increase or decrease; binding response (% of control), % at 10 µM; bead-based flow cytometry, Alexa488-MEK5 binding to MEKK3; actives lie on both sides; 0 = blocked by unlabeled MEK5, 100 = vehicle; actives 1.4% (n = 290,000); Q99759;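 active means binding response more than 3 SD above or below the average of its plate-row segment, actives on both sides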;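 further: Alexa488 bead fluorescence after subtracting the streptavidin-only scavenger bead signal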
# MEKK2 mut-MEK5: signal of MEK5 binding to mutant human MEKK2 PB1 domain; bead flow cytometry, Alexa488-MEK5 binding to MEKK2 mutant; percent response, % at 10 µM; actives 0.35% (n = 290,000); in the data active means percent response above about 24%, passing the limit was not always enough
# Efflux pump inh: antifungal efflux pump inhibition, Nile Red retention; S. cerevisiae Candida pump triplex; inhibition, % at 10 µM; actives 0.44% (n = 330,000);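 active means plate passing quality check with inhibition over a set limit, or well fluorescence over plate mean plus 4 SD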;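 further: Nile Red retained in pooled yeast measured as flow cytometry median fluorescence; 0% = buffer negative control and 100% = Enniatin B positive control; higher means more Nile Red kept so more efflux inhibition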
# ABCB1 block: human ABCB1 inhibition, ABCG2 as counter-screen. P08183. CCRF-Adr cells, JC-1 efflux, flow cytometry. inhibition, % at 6.6 µM. actives 0.067% (n = 190,000). AID 1326; in the data active means inhibition above about 40%;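 further: 0% = vehicle and 100% = reference inhibitor; higher value means more JC-1 retained so stronger ABCB1 efflux block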
# MEKK2wt confirm: raises or lowers MEK5 binding to wildtype human MEKK2, retest; shares compounds with MEKK3 PB1 HTS; bead flow cytometry, Alexa488-MEK5 binding to MEKK2 WT; actives lie on both sides; binding response (% of control), % at 10 µM; actives 2.4% (n = 5,900); AID 1892; in the data active means binding response below about 16% or above about 210%; inactive means in between
# MEKK2mut-MEK5: signal of MEK5 binding to mutant human MEKK2, retest. shares compounds with MEKK3 PB1 HTS. bead flow cytometry, Alexa488-MEK5 binding to MEKK2 mutant. percent response, % at 10 µM. actives 2% (n = 5,900). AID 1893; in the data active means percent response mostly above about 71%, no sharp cut-off; inactive means mostly below about 38%;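 further: higher means compound restores mutant binding toward wildtype level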
# MEKK3 confirm: MEKK3-MEK5 PB1 inhibition, single concentration confirmation; shares compounds with MEKK3 PB1 HTS; bead flow cytometry, Alexa488-MEK5 binding to MEKK3; hits give low values; binding response (% of control), % at 10 µM; actives 1.8% (n = 5,900); AID 1894;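 active means binding response below 72% of control, or above a set upper limit, though filed actives all read lower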;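 further: 100% = DMSO only wells and 0% = binding blocked by excess unlabeled MEK5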
# * hit, by the source's call; / = no result given; [ ] = another dose, or the depositor's remark. Rows were chosen to be rich in hits. Some 2.5% of all compounds tested hit in one or more screens of this group.
SMILES,MEKK2 WT-MEK5,ABCG2 inh,MEKK3 PB1 HTS,MEKK2 mut-MEK5,Efflux pump inh,ABCB1 block,MEKK2wt confirm,MEKK2mut-MEK5,MEKK3 confirm
CCN(CC)CCCN(C(=O)c1cccs1)c1nc(-c2ccc(OC)cc2)cs1,143.0*,7.0,97.0,2.0,-0.1,1.6,116.0,13.0,104.0
CSCCC(C(=O)OCC(=O)c1ccc(C)c(C)c1)N1C(=O)c2cc(Cl)c(Cl)cc2C1=O (centres undefined),2.0*[inhibitor],1.7,2.0*[inhibitor],-15.0,-0.1,0.7,90.0,-4.0,97.0
O=[N+]([O-])c1cccc(N/N=C/c2cc([N+](=O)[O-])ccc2O)c1,115.0,1.0,139.0*,5.0,-0.2,-0.8,95.0,-2.0,96.0
COc1ccc(S(=O)(=O)N(C)CC(=O)Nc2ccccc2SC)cc1,101.0,4.1,97.0,-2.0,-0.1,1.2,/,/,/
CC(=O)N1CCc2cc(S(=O)(=O)CCC(=O)N3CCc4ccccc4C3)ccc21,22.0*[inhibitor],1.2,17.0*[inhibitor],-12.0,0.2,0.8,103.0,2.0,103.0
O=[N+]([O-])c1ccc(O)c(C=Nc2ccc3oc(Cc4ccc(Cl)cc4)nc3c2)c1,106.0,-0.2,134.0*,174.0*,0.1,-0.4,93.0,-4.0,104.0
COCCn1c(=NC(=O)c2cc3ccccc3oc2=O)sc2cc(S(N)(=O)=O)ccc21,93.0,-0.7,96.0,-2.0,-0.3,0.1,/,/,/
C=CCN1C(=O)C(CC(=O)Nc2ccc(OCCC)cc2)N(CCCN2CCN(Cc3ccccc3)CC2)C1=S (centres undefined),183.0*,3.2,111.0,42.0,0.6,3.0,148.0,22.0,110.0
Cc1cccc(Nc2nnc(-c3ccc(N4CCOCC4)c([N+](=O)[O-])c3)c3ccccc23)c1,100.0,18.0,131.0*,0.0,0.0,11.5,88.0,-10.0,97.0
CC1(C)CC2CC(C)(CN2C(=O)C23CCC(C)(C(=O)C2)C3(C)C)C1 (centres undefined),102.0,0.8,128.0*,0.0,0.1,0.6,92.0,-8.0,97.0
CCn1ncc(C2=NOC(C(=O)Nc3ccc4c(c3)OCO4)C2)c1C (centres undefined),1.0*[inhibitor],-1.3,2.0*[inhibitor],-41.0,0.1,-0.9,101.0,-2.0,105.0
Cc1csc2sc(-c3ccnc(SCC(=O)NCc4ccccc4)n3)c(C)c12,112.0,/,130.0*,27.0,0.1,/,103.0,-2.0,102.0
Cc1ccc(CNc2nc(N)c([N+](=O)[O-])c(NCc3ccccc3)n2)cc1,96.0,6.6,97.0,-1.0,0.0,0.8,/,/,/
O=[N+]([O-])c1ccc(N2CCCCC2)cc1NCCOc1ccccc1,101.0,57.2,97.0,-1.0,3.9,2.8,/,/,/
COCCNC(=O)C(c1ccccc1)N(C(=O)Cn1nnc2ccccc21)c1cccnc1 (centres undefined),110.0,3.7,108.0,10.0,0.1,0.6,/,/,/
Cc1ccc(N(Cc2cc3ccc(C)cc3[nH]c2=O)C(=O)c2ccco2)c(C)c1,117.0,/,132.0*,22.0,-0.2,/,102.0,5.0,107.0
CN1CCN(CC(=O)Nc2nc(-c3c[nH]c4ccccc34)cs2)CC1,145.0*,7.6,102.0,29.0,0.0,-0.1,161.0,45.0,93.0
C#CCOCCOCCOCCNc1nc(N2CCN(C(=O)[C@H]([C@@H](C)CC)n3cc([C@@H](N)CC(C)C)nn3)CC2)nc(N2CCN(C(=O)[C@H](Cc3ccc(O)cc3)n3cc([C@@H](N)CC(C)C)nn3)CC2)n1,150.0*,-1.6,112.0,35.0,0.0,-0.5,150.0,30.0,108.0
O=C(CSc1n[nH]c(=O)[nH]c1=O)c1cccc([N+](=O)[O-])c1,99.0,0.0,103.0,-2.0,0.0,0.0,/,/,/
